Data as given in ChEMBL document CHEMBL3407400, “Design, synthesis and biological evaluations of chirally pure 1,2,3,4-tertrahydroisoquinoline analogs as anti-cancer agents” (Eur J Med Chem, 2015).
Values belong to the molecule of their own block, whether it stands above or below them. The source made the active and inactive calls. No cut-off for these calls is given here.

How the values were obtained:
DU-145 [1] = experiment: Anticancer activity against human DU145 cells after 48 hrs by MTT assay; type: functional, cell-based; settings: DU-145, 48 h
Procedure, shortened: (§1)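 Cell lines held in DMEM or MEM with 10% FBS and antibiotic-antimycotic at 37 °C, 5% CO2. Cells seeded at 1 × 10⁴ per well in DMEM with 10% FBS and left 24 h. Compounds diluted in medium and added alongside vehicle control for 48 h. MTT (5 mg/mL) added for 4 h, formazan dissolved in DMSO, absorbance read at 570 nm.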

A549 = experiment: Anticancer activity against human A549 cells after 48 hrs by MTT assay; type: functional, cell-based; settings: A549, 48 h; procedure, shortened: as §1
MCF7 = experiment: Anticancer activity against human MCF7 cells after 48 hrs by MTT assay; type: functional, cell-based; settings: MCF7, 48 h; procedure, shortened: as §1
HepG2 = experiment: Anticancer activity against human HepG2 cells after 48 hrs by MTT assay; type: functional, cell-based; settings: HepG2, 48 h; procedure, shortened: as §1
HeLa = experiment: Anticancer activity against human HeLa cells after 48 hrs by MTT assay; type: functional, cell-based; procedure, shortened: as §1
DU-145 [2] = experiment: Cell cycle arrest in human DU145 cells assessed as G2/M phase at 1 uM after 48 hrs by propidium iodide based flow cytometry (reference value: 6.75 %); type: functional
DU-145 [3] = experiment: Cell cycle arrest in human DU145 cells assessed as G0/G1 phase at 1 uM after 48 hrs by propidium iodide based flow cytometry (reference value: 79.15 %); type: functional
DU-145 [4] = experiment: Cell cycle arrest in human DU145 cells assessed as S phase at 1 uM after 48 hrs by propidium iodide based flow cytometry (reference value: 1.65 %); type: functional
DU-145 [5] = experiment: Cell cycle arrest in human DU145 cells assessed as subG1 phase at 1 uM after 48 hrs by propidium iodide based flow cytometry (reference value: 9.36 %); type: functional
DU-145 [6] = experiment: Induction of apoptosis in human DU145 cells assessed as viable cells at 0.5 uM after 48 hrs by annexin V FITC/PI dual staining assay (reference value: 96.45 %); type: functional; settings: DU-145, 48 h, read-out: Activity
DU-145 [7] = experiment: Induction of apoptosis in human DU145 cells assessed as necrotic cells at 0.5 uM after 48 hrs by annexin V FITC/PI dual staining assay (reference value: 0.31 %); type: functional
DU-145 [8] = experiment: Cell cycle arrest in human DU145 cells assessed as G0/G1 phase at 0.5 uM after 48 hrs by propidium iodide based flow cytometry (reference value: 79.15 %); type: functional
DU-145 [9] = experiment: Induction of apoptosis in human DU145 cells assessed as viable cells at 1 uM after 48 hrs by annexin V FITC/PI dual staining assay (reference value: 96.45 %); type: functional; settings: DU-145, 48 h, read-out: Activity
DU-145 [10] = experiment: Cell cycle arrest in human DU145 cells assessed as subG1 phase at 0.5 uM after 48 hrs by propidium iodide based flow cytometry (reference value: 9.36 %); type: functional
DU-145 [11] = experiment: Induction of apoptosis in human DU145 cells assessed as early apoptotic cells at 0.5 uM after 48 hrs by annexin V FITC/PI dual staining assay (reference value: 0.77 %); type: functional
DU-145 [12] = experiment: Induction of apoptosis in human DU145 cells assessed as down regulation of Bcl2 at 0.5 uM after 48 hrs by Western blot analysis relative to control; type: functional, cell-based
DU-145 [13] = experiment: Cell cycle arrest in human DU145 cells assessed as G2/M phase at 0.5 uM after 48 hrs by propidium iodide based flow cytometry (reference value: 6.75 %); type: functional
DU-145 [14] = experiment: Disruption of microtubule network in human DU145 cells at 50 uM after 48 hrs by immunohistochemistry analysis; type: cell-based
DU-145 [15] = experiment: Induction of apoptosis in human DU145 cells assessed as DNA fragmentation at 0.5 uM after 48 hrs by agarose gel electrophoresis; type: functional, cell-based
Procedure, shortened: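 DU-145 cells (1 × 10⁶) seeded, then treated 24 h later for 48 h. Lysate cleared, then digested with SDS/RNase A (2 h, 56 °C) and proteinase K (2 h, 37 °C). DNA precipitated with ammonium acetate and ice-cold ethanol, dissolved in TE. Laddering resolved on 2% agarose.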

DU-145 [16] = experiment: Induction of apoptosis in human DU145 cells assessed as necrotic cells at 1 uM after 48 hrs by annexin V FITC/PI dual staining assay (reference value: 0.31 %); type: functional
DU-145 [17] = experiment: Induction of apoptosis in human DU145 cells assessed as early apoptotic cells at 1 uM after 48 hrs by annexin V FITC/PI dual staining assay (reference value: 0.77 %); type: functional
DU-145 [18] = experiment: Cell cycle arrest in human DU145 cells assessed as S phase at 0.5 uM after 48 hrs by propidium iodide based flow cytometry (reference value: 1.65 %); type: functional
DU-145 [19] = experiment: Induction of apoptosis in human DU145 cells assessed as up regulation of Bax at 0.5 uM after 48 hrs by Western blot analysis relative to control; type: functional, cell-based
DU-145 [20] = experiment: Induction of apoptosis in human DU145 cells assessed as activation of caspase 3 at 0.5 to 1 uM after 48 hrs by fluorometric assay relative to control; type: functional
Procedure, shortened: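 DU-145 cells treated for 48 h. Fluorometric caspase-3 kit used: […] substrate added to cell lysate, 1 h at 37 °C. Fluorescence read at excitation 400 nm, emission 505 nm.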

DU-145 [21] = experiment: Induction of apoptosis in human DU145 cells assessed as late apoptotic cells at 0.5 uM after 48 hrs by annexin V FITC/PI dual staining assay (reference value: 2.47 %); type: functional
DU-145 [22] = experiment: Induction of apoptosis in human DU145 cells assessed as late apoptotic cells at 1 uM after 48 hrs by annexin V FITC/PI dual staining assay (reference value: 2.47 %); type: functional
Tubulin = experiment: Inhibition of tubulin (unknown origin) polymerization by fluorescence assay; type: protein-complex assay, Homo sapiens

Compound: COc1cccc(/C=C/C(=O)N2Cc3ccccc3[C@@H](OCc3ccccc3)[C@@H]2CO)c1OC
- IC50 (DU-145 [1]): 29.9 µM
- IC50 (A549): 39.8 µM
- IC50 (MCF7): 55.1 µM
- IC50 (HepG2): 31 µM
- IC50 (HeLa): 32.8 µM

Compound: Cc1ccc(S(=O)(=O)N[C@H](C(=O)N2Cc3ccccc3[C@@H](OCc3ccccc3)[C@@H]2CO)C(C)C)cc1
- IC50 (DU-145 [1]): 31.6 µM
- IC50 (A549): 79.4 µM
- IC50 (MCF7): 60.4 µM
- IC50 (HepG2): 32 µM
- IC50 (HeLa): 92.6 µM

Compound: COc1ccc(C(=O)N2Cc3ccccc3[C@@H](OCc3ccccc3)[C@@H]2CO)c(O)c1
- IC50 (DU-145 [1]): 9.77 µM
- IC50 (A549): 6.46 µM
- IC50 (MCF7): 21.8 µM
- IC50 (HepG2): 11.4 µM
- IC50 (HeLa): 12.5 µM

Compound: COc1cc([C@@H]2c3cc4c(cc3[C@@H](O[C@@H]3O[C@@H]5CO[C@@H](C)O[C@H]5[C@H](O)[C@H]3O)[C@H]3COC(=O)[C@H]23)OCO4)cc(OC)c1O [ETOPOSIDE]
- IC50 (DU-145 [1]): 1.98 µM
- IC50 (A549): 3.01 µM
- Activity (DU-145 [2]): 38.75%
- Activity (DU-145 [3]): 48.84%
- IC50 (MCF7): 2.69 µM
- Activity (DU-145 [4]): 1.45%
- Activity (DU-145 [5]): 7.13%
- IC50 (HepG2): 2.45 µM
- IC50 (HeLa): 3.23 µM

Continued by falling IC50 (DU-145 [1]), values first:

- IC50 (DU-145 [1]): 7.41 µM
- IC50 (A549): 13.7 µM
- IC50 (MCF7): 17.6 µM
- IC50 (HepG2): 10.8 µM
- IC50 (HeLa): 20.3 µM
Compound: Cc1ccc(S(=O)(=O)N2C[C@H]3[C@H](OCc4ccccc4)c4ccccc4CN3C(=O)[C@@H]2Cc2ccccc2)cc1

- IC50 (DU-145 [1]): 6.16 µM
- IC50 (A549): 9.33 µM
- IC50 (MCF7): 18.6 µM
- IC50 (HepG2): 7.94 µM
- IC50 (HeLa): 11.6 µM
Compound: CC#CC(=O)N1Cc2ccccc2[C@@H](OCc2ccccc2)[C@@H]1CO

- IC50 (DU-145 [1]): 3.8 µM
- IC50 (A549): 6.03 µM
- IC50 (MCF7): 11.5 µM
- IC50 (HepG2): 5.05 µM
- IC50 (HeLa): 15.1 µM
Compound: Cc1ccc(S(=O)(=O)NCC(=O)N2Cc3ccccc3[C@@H](OCc3ccccc3)[C@@H]2CO)cc1

- IC50 (DU-145 [1]): 1.3 µM
- IC50 (HeLa): 2.29 µM
Compound: COc1cccc2c1C(=O)c1c(O)c3c(c(O)c1C2=O)C[C@@](O)(C(=O)CO)C[C@@H]3O[C@H]1C[C@H](N)[C@H](O)[C@H](C)O1 [DOXORUBICIN]

- IC50 (DU-145 [1]): 1.26 µM
- IC50 (A549): 6.91 µM
- IC50 (MCF7): 8.71 µM
- IC50 (HepG2): 2.24 µM
- IC50 (HeLa): 12.3 µM
Compound: Cc1ccc(S(=O)(=O)N[C@@H](Cc2ccccc2)C(=O)N2Cc3ccccc3[C@@H](OCc3ccccc3)[C@@H]2CO)cc1

- IC50 (DU-145 [1]): 1.23 µM
- IC50 (A549): 2.45 µM
- IC50 (MCF7): 5.49 µM
- IC50 (HepG2): 1.7 µM
- IC50 (HeLa): 7.31 µM
- IC50 (Tubulin): 3.55 µM
Compound: Cc1ccc(S(=O)(=O)N2C[C@H]3[C@H](OCc4ccccc4)c4ccccc4CN3C(=O)[C@@H]2C)cc1
- viability at 0.5 µM (DU-145 [6]): 92.8%
- Activity (DU-145 [7]): 0.82%
- Activity (DU-145 [8]): 68.53%
- viability at 1 µM (DU-145 [9]): 69.2%
- Activity (DU-145 [2]): 40.27%
- Activity (DU-145 [10]): 8.25%
- Activity (DU-145 [11]): 1.88%
- Activity (DU-145 [3]): 46.67%
- Activity (DU-145 [12]): Active
- Activity (DU-145 [4]): 1.83%
- Activity (DU-145 [13]): 16.96%
- Activity (DU-145 [14]): Active
- Activity (DU-145 [15]): Active
- Activity (DU-145 [16]): 4.7%
- Activity (DU-145 [17]): 4.94%
- Activity (DU-145 [5]): 6.74%
- Activity (DU-145 [18]): 2.8%
- Activity (DU-145 [19]): Active
- fold change (FC) (DU-145 [20]): 3
- Activity (DU-145 [21]): 4.45%
- Activity (DU-145 [22]): 21.14%
